Compound activity: PubChem BioAssay, several laboratories
A selection: hits, their analogues and other compounds. The true share with any hit is near 4.5%.
CHOP inhibitor: blocks CHOP induction under ER stress; CHO-K1 CHOP-promoter luciferase, tunicamycin-induced, 15-18 h; inhibition, % at 10 µM; 220,000 compounds, 3.8% hits;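 active = compounds that reduced the stress-induced luciferase reporter signal by more than about 70% of percent inhibition, limit read from the data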
p97 inhibitor: blocks human p97 ATPase activity | P55072 | recombinant p97 ATPase, Kinase-Glo ATP luminescence, 3 h | inhibition, % at 8 µM | 220,000 compounds, 0.42% hits | AID 1481; in the data active = inhibition above about 15%
Target sequence (P55072 whole entry, looked up): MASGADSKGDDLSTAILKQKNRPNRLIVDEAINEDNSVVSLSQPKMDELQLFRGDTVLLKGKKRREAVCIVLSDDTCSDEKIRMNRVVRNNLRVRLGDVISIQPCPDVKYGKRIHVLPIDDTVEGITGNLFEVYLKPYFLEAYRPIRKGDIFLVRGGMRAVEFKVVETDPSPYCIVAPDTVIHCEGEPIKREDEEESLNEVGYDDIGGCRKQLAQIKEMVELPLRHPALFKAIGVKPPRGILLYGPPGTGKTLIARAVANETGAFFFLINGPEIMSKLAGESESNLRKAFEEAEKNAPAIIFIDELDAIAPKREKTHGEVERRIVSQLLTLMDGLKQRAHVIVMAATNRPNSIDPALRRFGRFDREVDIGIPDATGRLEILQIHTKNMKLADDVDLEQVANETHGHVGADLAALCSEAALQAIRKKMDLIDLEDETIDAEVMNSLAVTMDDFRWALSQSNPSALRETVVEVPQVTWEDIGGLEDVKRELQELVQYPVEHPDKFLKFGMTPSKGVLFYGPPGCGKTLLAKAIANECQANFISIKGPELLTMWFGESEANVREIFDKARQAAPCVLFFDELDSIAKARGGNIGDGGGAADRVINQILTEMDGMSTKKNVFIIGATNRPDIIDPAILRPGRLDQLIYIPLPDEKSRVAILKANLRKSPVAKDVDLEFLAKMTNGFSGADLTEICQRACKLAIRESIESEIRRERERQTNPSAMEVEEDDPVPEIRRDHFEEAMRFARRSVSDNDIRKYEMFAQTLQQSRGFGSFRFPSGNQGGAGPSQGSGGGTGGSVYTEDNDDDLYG
UPR XBP1 act: activators of adaptive arm of unfolded protein response (XBP1); activation, % at 20 µM; 330,000 compounds, 0.33% hits; CHO-XBP1 luciferase reporter, IRE1-XBP1 UPR activation, luminescence; percent of tunicamycin response, DMSO as zero; AID 463104;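 active = versus positive control, 20 µM dose yields 30% or more activation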
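assay system = CHO-XBP1 luciferase reporter cells | amount = 1000 cells/well | buffer or medium = F12 plus 10% FBS | compound dosing = single point, 20 µM final compound, 1% DMSO | incubation = 16-18 h cell attachment at 37 °C, then 6 h compound exposure | detection = Steady-Glo luminescence read | controls = tunicamycin 10 µg/mL and vehicle-only wells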
CHOP UPR activ: activators of apoptotic arm of unfolded protein response (CHOP) | CHO-CHOP luciferase reporter, UPR activation, luminescence; percent of tunicamycin response over DMSO baseline | activation, % at 10 µM | 330,000 compounds, 0.34% hits;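 active = at 10 µM dose, activation of 40% or more, normalized to positive control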
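measured by = luciferase luminescence | assay system = CHO-CHOP cells, stable luciferase reporter of PERK-eIF2a-CHOP signalling | amount = 500 reporter cells seeded per well | timing = 6 h compound exposure at 37 °C after overnight seeding | controls = positive tunicamycin 10 µg/mL, negative DMSO alone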
M18AAP inhibitor: PfM18AAP enzyme inhibition; AID 1822; inhibition, % at 7.35 µM; recombinant PfM18AAP, H-Glu-NHMec fluorogenic cleavage; 290,000 compounds, 1.2% hits;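 active = inhibition above the campaign mean inhibition over all tested compounds plus 3 SD, cut at about 28% in these data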
NS3 helicase inh: HCV NS3 helicase inhibition. 290,000 compounds, 0.56% hits. inhibition, % at 10.9 µM. AID 1800. NS3 helicase DNA unwinding, Cy5 molecular beacon fluorescence;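 active = inhibition above the mean of all tested compounds plus 3 SD, set per campaign, cut at about 35% in these data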
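Assay system – hepatitis C virus NS3 helicase domain fragment enzyme · Buffer or medium – MOPS pH 6.5, MgCl2, DTT, Tween20, BSA · Reagent – Cy5/quencher beacon DNA duplex and ATP to start · Compound – single 10.9 µM dose · Timing – 1 h at 25 °C · Technique – Cy5 beacon fluorescence read at start and 1 h · Measure – % inhibition of unwinding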
Hits are given with their value; n = inactive; x = no result given.

SMILES	CHOP inhibitor	p97 inhibitor	UPR XBP1 act	CHOP UPR activ	M18AAP inhibitor	NS3 helicase inh
Cc1ccc(NC(=O)CN2C(=O)NC3(CCCC3)C2=O)c(Cl)c1	x	x	n	n	n	n
O=c1[nH]c2ccc(Br)cc2c(-c2ccccc2)c1CN1CCOCC1	n	n	n	n	n	n
Cc1cc[n+](-c2[nH]c(=O)sc2/C=N/N=C(\[O-])c2ccncc2)cc1C	x	x	n	n	29	n
CCOC(=O)C1CCN(S(=O)(=O)c2ccc3[nH]c(=O)oc3c2)CC1	78	n	n	n	n	n
COc1cc(S(=O)(=O)Nc2ccccc2)ccc1N=Cc1c(C)[nH]n(-c2ccc(C)cc2)c1=O	n	n	n	n	n	n
Cc1ccccc1Nc1nc(N)nc(CSc2nnnn2-c2ccccc2)n1	n	n	n	n	n	n
CC1CCCC(n2c(=S)[nH]c3ccccc3c2=O)C1C (stereo unspecified)	93.8	n	n	n	n	n
COC(=O)c1ccc(NC(=O)CNCc2ccncc2)cc1	n	n	n	n	n	n
COCCN(C(=O)c1cc2c(s1)CCC2)c1c(N)n(CC(C)C)c(=O)[nH]c1=O	x	x	n	n	x	x
O=c1c2ccccc2c(-c2ccc(O)cc2)nn1-c1cccc(C(F)(F)F)c1	94	n	n	n	n	n
CC(=O)C1=C(C)NC(SCC(=O)Nc2nc3ccccc3s2)=C(C#N)C1c1ccc(Cl)cc1 (stereo unspecified)	85	n	n	n	n	n
COc1ccccc1-c1nc(-c2ccc(Br)o2)no1	73	n	n	n	n	n
CCOc1ccc2nc(NC(=O)c3cccc(-c4cc5ccccc5oc4=O)c3)sc2c1	92	n	x	x	n	n
CC1=C(C(=O)OCc2ccccc2)C(c2cccnc2)c2c(n(C)c(=O)n(C)c2=O)N1 (stereo unspecified)	85	n	n	n	n	n
O=S(=O)(Nc1nc2ccccc2nc1Cl)c1cccc(C(F)(F)F)c1	x	x	n	n	n	n
C/C(=N\NC(=O)Nc1ccccc1)c1ccc2ccccc2c1	80	n	n	n	n	n
CCc1ccc(Nc2nc(N)nc(CSc3nnnn3-c3ccccc3)n2)cc1	88	n	n	n	n	n
Cc1nn(C)cc1/C=N/NC(=O)Cn1nnc(N)n1	n	n	n	n	n	n
CCOc1ccc(C(=O)c2cc([N+](=O)[O-])ccc2Cl)cc1	82.4	n	n	n	n	n
CC(C)CCN(C(=O)c1ccncc1)c1c(N)n(Cc2ccccc2)c(=O)[nH]c1=O	x	x	n	n	x	x
NC(=O)CC[C@@H]1NC(=O)[C@H](CO)NC(=O)c2cc([N+](=O)[O-])cc(I)c2NCCC[C@@H](C(N)=O)NC(=O)[C@H](Cc2ccc(O)cc2)NC1=O	n	18	n	n	n	n
Cc1[nH]c2ccccc2c1C(=O)CSc1nc2ncc(Cl)cc2[nH]1	86	n	n	n	n	n
COc1ccc(/C=C(/C(=O)Nc2ccccc2C(=O)N2CCCC2)c2ccccc2)cc1	n	n	n	n	n	n
CCOC(=O)c1c(NC(=O)Cc2cccs2)sc(C(=O)NC2CCCC2)c1C	n	n	n	n	n	n
Cc1cccc2cc(-c3nc4c(C)cccn4c3NCc3ccco3)c(=O)[nH]c12	n	n	n	n	n	n
SMILES	CHOP inhibitor	p97 inhibitor	UPR XBP1 act	CHOP UPR activ	M18AAP inhibitor	NS3 helicase inh
CC(=O)N1N=C(c2ccc(Cl)cc2)OC1c1ccc(C(C)C)cc1 (stereo unspecified)	n	n	n	n	n	n
O=C(NNc1ncc(C(F)(F)F)cc1Cl)c1c(Cl)cccc1Cl	n	n	n	n	n	n
COc1ccc(NC(=O)CSc2nc3ccccc3c3nc4ccccc4n23)cc1	n	n	x	x	n	n
Cn1cc(S(=O)(=O)N2CCOCC2)cc1C(=O)O	x	x	n	n	x	x
CCC(=O)N1CCN(c2ccc(Cl)cc2NC(=O)Cc2ccc(Cl)cc2)CC1	80	n	n	n	n	n
CCN(CC(=O)N1CCCC1)S(=O)(=O)c1ccc2ccccc2c1	x	x	n	n	n	n
O=C(CN1CCCC1c1cccs1)N1CCN(S(=O)(=O)c2cccc(F)c2)CC1 (stereo unspecified)	x	x	n	n	x	x
COc1cc(C(=O)NCc2ccc(S(N)(=O)=O)cc2)ccc1OCC(=O)N1CCOCC1	x	x	n	n	x	x
Cc1ccccc1CCN(C(=O)c1csnn1)C(C(=O)NC1CCCC1)c1ccco1 (stereo unspecified)	x	x	n	n	n	n
Cc1ccc(C)c(NC(=S)NCCSc2ccc(Cl)cc2)c1	n	n	n	n	n	n
Cc1sc2ncnc(SCc3ccco3)c2c1C	71	n	n	n	n	n
CCn1c(=S)sc2c(=O)n(CC(=O)NCCCc3ccccc3)c(C)nc21	x	x	n	n	n	n
O=C(Nc1ccc(F)cc1)c1nc[nH]c1C(=O)Nc1ccccc1[N+](=O)[O-]	87	n	x	x	n	n
Cn1c(CSCc2ccc(Cl)cc2)nnc1SCC(=O)Nc1nccs1	n	n	n	n	n	n
COc1cc(C(=O)OCCN2CCOCC2)ccc1O	n	n	n	n	n	n
COc1ccc2c(c1)C(C)=CC(C)(C)N2C(=O)C(C)N1C(=O)c2ccccc2C1=O (stereo unspecified)	n	n	n	n	n	n
COC(=O)[C@]1(C)N[C@H](CN(C)C(=O)Nc2ccccc2)[C@@H]2C(=O)N(Cc3ccccc3)C(=O)[C@@H]21	x	x	n	n	x	x
CCNC(=S)N/N=C/c1cn(Cc2ccccc2F)c2ccccc12	77	n	n	n	n	n
COc1ccc(/C=C/C(=O)C2CC2)cc1COc1cccc(C)c1C	n	n	n	n	n	n
OCCN=C1CCCc2c1[nH]c1ccc(Br)cc21	72	n	n	n	n	n
O=c1cc(-c2ccccc2)oc2ccccc12	x	x	n	n	x	x
CCCCn1nnnc1NCc1ccc(C)cc1	x	x	n	n	n	n
Cc1nc(Nc2ccccc2)[nH]c(=O)c1CCC(C)C	89	n	n	n	n	n
Nc1nc(Nc2ccc(Cl)cc2Cl)nc(C(F)(F)F)n1	74.9	n	n	n	n	n
CC(C)C[C@@H]1NC(=O)[C@H](Cc2ccc(O)cc2)NC(=O)c2cc([N+](=O)[O-])cc(I)c2NCCC[C@@H](C(N)=O)NC1=O	n	16	n	n	n	n
CCc1c(C)sc2nc(SCC(=O)Nc3cc(C)on3)n(CCOC)c(=O)c12	78	n	n	n	n	n
COC(=O)c1cc(NC(=O)Nc2cc(OC)ccc2OC)cc(C(=O)OC)c1	77.7	n	n	n	n	n
COc1ccc(NC(=O)CCCc2ccccc2)cc1OC	x	x	n	n	n	n
